Experimental data as given in ChEMBL document CHEMBL1687766, “In vitro activity of the new multivalent glycopeptide-cephalosporin antibiotic TD-1792 against vancomycin-nonsusceptible Staphylococcus isolates” (Antimicrob Agents Chemother, 2010).
≈ marks a conversion by molar mass, not a printed value.

Tests used:
Staphylococcus aureus [1] = test: Antimicrobial activity against vancomycin-intermediate Staphylococcus aureus isolate MU50 assessed as bacterial count at 4 times MIC after 24 hrs by colony counting method; type: functional
Summary of the method: (§1)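 24-h time-kill run in triplicate in supplemented Mueller-Hinton broth (12.5 μg/ml Mg, 25 μg/ml Ca), adjusted to 1.1–1.3 mM Ca for daptomycin. […] Samples were taken at 0, 1, 4, 8 and 24 h and counted on BHI agar after 24 h at 35°C. Value is log10 CFU/ml change from baseline at 24 h.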

Staphylococcus aureus [2] = test: Antimicrobial activity against vancomycin-intermediate Staphylococcus aureus isolate MU50 assessed as bacterial count at 8 times MIC after 24 hrs by colony counting method; type: functional; summary of the method: as §1
Staphylococcus aureus [3] = test: Antimicrobial activity against vancomycin-intermediate Staphylococcus aureus isolate MU50 assessed as bacterial count at 16 times MIC after 24 hrs by colony counting method; type: functional
Summary of the method: (§2)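 Time-kill in triplicate. Mid-exponential culture (OD600 ~0.3) diluted in supplemented Mueller-Hinton broth to 5 × 10^6 CFU/ml. Daptomycin was run at physiologic calcium, 1.1 to 1.3 mM. […] Samples at 0, 1, 4, 8 and 24 h were diluted in cold saline or vacuum filtered, then spiral-plated on BHI agar for 24 h at 35°C. Value is the log10 CFU/ml change from baseline at 24 h.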

Staphylococcus aureus [4] = test: Antimicrobial activity against vancomycin-intermediate Staphylococcus aureus isolate MU50 assessed as bacterial count at 32 times MIC after 24 hrs by colony counting method; type: functional; summary of the method: as §1
Staphylococcus aureus [5] = test: Antimicrobial activity against vancomycin-intermediate Staphylococcus aureus isolate NJ992 assessed as bacterial count at 4 times MIC after 24 hrs by colony counting method; type: functional; summary of the method: as §1
Staphylococcus aureus [6] = test: Antimicrobial activity against vancomycin-intermediate Staphylococcus aureus isolate NJ992 assessed as bacterial count at 8 times MIC after 24 hrs by colony counting method; type: functional; summary of the method: as §1
Staphylococcus aureus [7] = test: Antimicrobial activity against vancomycin-intermediate Staphylococcus aureus isolate NJ992 assessed as bacterial count at 16 times MIC after 24 hrs by colony counting method; type: functional; summary of the method: as §1
Staphylococcus aureus [8] = test: Antimicrobial activity against vancomycin-intermediate Staphylococcus aureus isolate NJ992 assessed as bacterial count at 32 times MIC after 24 hrs by colony counting method; type: functional; summary of the method: as §1
Staphylococcus aureus [9] = test: Antimicrobial activity against vancomycin-resistant Staphylococcus aureus isolate MI assessed as bacterial count at 4 times MIC after 24 hrs by colony counting method; type: functional; summary of the method: as §2
Staphylococcus aureus [10] = test: Antimicrobial activity against vancomycin-resistant Staphylococcus aureus isolate MI assessed as bacterial count at 8 times MIC after 24 hrs by colony counting method; type: functional; summary of the method: as §2
Staphylococcus aureus [11] = test: Antimicrobial activity against vancomycin-resistant Staphylococcus aureus isolate MI assessed as bacterial count at 16 times MIC after 24 hrs by colony counting method; type: functional; summary of the method: as §2
Staphylococcus aureus [12] = test: Antimicrobial activity against vancomycin-resistant Staphylococcus aureus isolate MI assessed as bacterial count at 32 times MIC after 24 hrs by colony counting method; type: functional; summary of the method: as §2
Staphylococcus aureus [13] = test: Antimicrobial activity against vancomycin-resistant Staphylococcus aureus isolate PA assessed as bacterial count at 4 times MIC after 24 hrs by colony counting method; type: functional; summary of the method: as §2
Staphylococcus aureus [14] = test: Antimicrobial activity against vancomycin-resistant Staphylococcus aureus isolate PA assessed as bacterial count at 8 times MIC after 24 hrs by colony counting method; type: functional; summary of the method: as §2
Staphylococcus aureus [15] = test: Antimicrobial activity against vancomycin-resistant Staphylococcus aureus isolate PA assessed as bacterial count at 16 times MIC after 24 hrs by colony counting method; type: functional; summary of the method: as §2
Staphylococcus aureus [16] = test: Antimicrobial activity against vancomycin-resistant Staphylococcus aureus isolate PA assessed as bacterial count at 32 times MIC after 24 hrs by colony counting method; type: functional; summary of the method: as §2
Staphylococcus aureus [17] = test: Antimicrobial activity against vancomycin-resistant Staphylococcus aureus isolate NY after 24 hrs by microdilution method; type: functional
Summary of the method: (§3)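 Broth microdilution per CLSI, inoculum 5 × 10^5 CFU/ml, Mueller-Hinton broth with 12.5 μg/ml magnesium and 25 μg/ml calcium (SMHB). Daptomycin was instead tested in SMHB at physiologic calcium (final 1.1 to 1.3 mM). Incubation 24 h at 35°C; MIC read; run in duplicate. MBC from 5-μl samples of clear wells plated on BHI agar, 24 h at 35°C.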

Staphylococcus aureus [18] = test: Antimicrobial activity against vancomycin-intermediate Staphylococcus aureus isolate NJ992 after 24 hrs by microdilution method; type: functional; settings: isolate NJ992, 24 h; summary of the method: as §3
Staphylococcus aureus [19] = test: Antimicrobial activity against vancomycin-resistant Staphylococcus aureus isolate PA after 24 hrs by microdilution method; type: functional; summary of the method: as §3
Staphylococcus aureus [20] = test: Antimicrobial activity against vancomycin-resistant Staphylococcus aureus isolate MI after 24 hrs by microdilution method; type: functional; summary of the method: as §3
Staphylococcus aureus [21] = test: Antimicrobial activity against vancomycin-intermediate Staphylococcus aureus after 24 hrs by microdilution method; type: functional; summary of the method: as §3
[22] = system: Staphylococcus haemolyticus; test: Antimicrobial activity against vancomycin-intermediate Staphylococcus haemolyticus after 24 hrs by microdilution method; type: functional
Summary of the method: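 CLSI broth microdilution in supplemented Mueller-Hinton broth (12.5 μg/ml Mg, 25 μg/ml Ca), with Ca adjusted to 1.1–1.3 mM for daptomycin. Inoculum was 5 × 10^5 CFU/ml, incubated 24 h at 35°C, done in duplicate. For MBC, clear wells were plated on BHI agar and read after 24 h at 35°C.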

Staphylococcus aureus [23] = test: Antimicrobial activity against vancomycin-heteroresistant Staphylococcus aureus after 24 hrs by microdilution method; type: functional; summary of the method: as §3
Staphylococcus aureus [24] = test: Antimicrobial activity against vancomycin-intermediate Staphylococcus aureus isolate MU50 after 24 hrs by microdilution method; type: functional; settings: isolate MU50, 24 h; summary of the method: as §3
Staphylococcus aureus [25] = test: Antimicrobial activity against methicillin-resistant Staphylococcus aureus infected in patient with complicated skin and skin structure infections assessed as cure rate; type: functional
[26] = Plasma protein binding in human; type: ADME, cell-free; settings: read-out: PPB (converted)
[27] = Half life of healthy human; type: ADME, organism-based; settings: in vivo
Serum = test: Drug level in serum of healthy human; type: ADME, cell-free
[28] = Staphylococcus haemolyticus, 24 h

Work on `CC(=O)NC[C@H]1CN(c2ccc(N3CCOCC3)c(F)c2)C(=O)O1` [LINEZOLID] yielded a log10CFU/ml (Staphylococcus aureus [1]) of 3.19, a log10CFU/ml (Staphylococcus aureus [2]) of 3.26 and a log10CFU/ml (Staphylococcus aureus [3]) of 4.25. For the same molecule, the log10CFU/ml (Staphylococcus aureus [4]) was 4.8, the log10CFU/ml (Staphylococcus aureus [5]) was 2.13 and the log10CFU/ml (Staphylococcus aureus [6]) was 3.66. For the same molecule, the log10CFU/ml (Staphylococcus aureus [7]) was 3.98, the log10CFU/ml (Staphylococcus aureus [8]) was 4.89 and the log10CFU/ml (Staphylococcus aureus [9]) was 1.31. For the same molecule, the log10CFU/ml (Staphylococcus aureus [10]) was 1.55, the log10CFU/ml (Staphylococcus aureus [11]) was 3.64 and the log10CFU/ml (Staphylococcus aureus [12]) was 4.52. It also gave a log10CFU/ml (Staphylococcus aureus [13]) of 3.24, a log10CFU/ml (Staphylococcus aureus [14]) of 4.2 and a log10CFU/ml (Staphylococcus aureus [15]) of 4.24. The log10CFU/ml (Staphylococcus aureus [16]) was 4.95, the MBC (Staphylococcus aureus [17]) was 0.5 µg/mL (≈ 1.48 µM) and the MIC (Staphylococcus aureus [17]) was 0.25 µg/mL (≈ 0.741 µM). The MBC (Staphylococcus aureus [18]) was 2 µg/mL (≈ 5.93 µM), the MIC (Staphylococcus aureus [18]) was 1 µg/mL (≈ 2.96 µM) and the MBC (Staphylococcus aureus [19]) was 4 µg/mL (≈ 11.9 µM). For the same molecule, the MBC (Staphylococcus aureus [20]) was 16 µg/mL (≈ 47.4 µM), the MIC (Staphylococcus aureus [20]) was 1 µg/mL (≈ 2.96 µM) and the MBC50 (Staphylococcus aureus [21]) was 8 µg/mL (≈ 23.7 µM). It also gave an MBC90 (Staphylococcus aureus [21]) of 0.032 mg/mL (≈ 94.9 µM), an MBC (Staphylococcus aureus [21]; Staphylococcus aureus, 24 h) of 1 µg/mL (≈ 2.96 µM) and an MIC50 (Staphylococcus aureus [21]; Staphylococcus aureus, 24 h) of 2 µg/mL (≈ 5.93 µM). It also gave an MIC90 (Staphylococcus aureus [21]; Staphylococcus aureus, 24 h) of 2 µg/mL (≈ 5.93 µM), an MBC50 [22] of 8 µg/mL (≈ 23.7 µM) and an MBC90 [22] of 0.032 mg/mL (≈ 94.9 µM). The MBC [22, 28] was 1 µg/mL (≈ 2.96 µM), the MIC50 [22, 28] was 2 µg/mL (≈ 5.93 µM) and the MIC90 [22, 28] was 2 µg/mL (≈ 5.93 µM). For the same molecule, the MBC (Staphylococcus aureus [23]; Staphylococcus aureus, 24 h) was 1 µg/mL (≈ 2.96 µM), the MIC50 (Staphylococcus aureus [23]; Staphylococcus aureus, 24 h) was 2 µg/mL (≈ 5.93 µM) and the MIC90 (Staphylococcus aureus [23]; Staphylococcus aureus, 24 h) was 2 µg/mL (≈ 5.93 µM). The MBC (Staphylococcus aureus [24]) was 32 µg/mL (≈ 94.9 µM) and the MIC (Staphylococcus aureus [24]) was 1 µg/mL (≈ 2.96 µM).
Work on `CN[C@H](CC(C)C)C(=O)N[C@H]1C(=O)N[C@@H](CC(N)=O)C(=O)N[C@H]2C(=O)N[C@H]3C(=O)N[C@H](C(=O)N[C@H](C(=O)O)c4cc(O)cc(O)c4-c4cc3ccc4O)[C@H](O)c3ccc(c(Cl)c3)Oc3cc2cc(c3O[C@@H]2O[C@H](CO)[C@@H](O)[C@H](O)[C@H]2O[C@H]2C[C@](C)(N)[C@H](O)[C@H](C)O2)Oc2ccc(cc2Cl)[C@H]1O` [VANCOMYCIN] yielded a log10CFU/ml (Staphylococcus aureus [1]) of 2.71, a log10CFU/ml (Staphylococcus aureus [2]) of 3.32 and a log10CFU/ml (Staphylococcus aureus [3]) of 4.48. For the same molecule, the log10CFU/ml (Staphylococcus aureus [4]) was 4.41, the log10CFU/ml (Staphylococcus aureus [5]) was 2.88 and the log10CFU/ml (Staphylococcus aureus [6]) was 4.3. The log10CFU/ml (Staphylococcus aureus [7]) was 4.58, the log10CFU/ml (Staphylococcus aureus [8]) was 4.79 and the Activity (Staphylococcus aureus [25]) was 91.9%. It also gave an MBC (Staphylococcus aureus [17]) of 128 µg/mL (≈ 88.3 µM), an MIC (Staphylococcus aureus [17]) of 64 µg/mL (≈ 44.2 µM) and an MBC (Staphylococcus aureus [18]) of 8 µg/mL (≈ 5.52 µM). The MIC (Staphylococcus aureus [18]) was 8 µg/mL (≈ 5.52 µM), the MBC (Staphylococcus aureus [19]) was 64 µg/mL (≈ 44.2 µM) and the MIC (Staphylococcus aureus [19]) was 32 µg/mL (≈ 22.1 µM). It also gave an MBC (Staphylococcus aureus [20]) of over 2050 µg/mL, an MIC (Staphylococcus aureus [20]) of 1020 µg/mL (≈ 707 µM) and an MBC50 (Staphylococcus aureus [21]) of 4 µg/mL (≈ 2.76 µM). For the same molecule, the MBC90 (Staphylococcus aureus [21]) was 0.008 mg/mL (≈ 5.52 µM), the MBC (Staphylococcus aureus [21]; Staphylococcus aureus, 24 h) was 4 µg/mL (≈ 2.76 µM) and the MIC (Staphylococcus aureus [21]; Staphylococcus aureus, 24 h) was 4 µg/mL (≈ 2.76 µM). For the same molecule, the MIC50 (Staphylococcus aureus [21]; Staphylococcus aureus, 24 h) was 4 µg/mL (≈ 2.76 µM), the MIC90 (Staphylococcus aureus [21]; Staphylococcus aureus, 24 h) was 8 µg/mL (≈ 5.52 µM) and the MBC50 [22] was 4 µg/mL (≈ 2.76 µM). For the same molecule, the MBC90 [22] was 0.008 mg/mL (≈ 5.52 µM), the MBC [22, 28] was 4 µg/mL (≈ 2.76 µM) and the MIC [22, 28] was 4 µg/mL (≈ 2.76 µM). The MIC50 [22, 28] was 4 µg/mL (≈ 2.76 µM), the MIC90 [22, 28] was 8 µg/mL (≈ 5.52 µM) and the MBC50 (Staphylococcus aureus [23]) was 4 µg/mL (≈ 2.76 µM). The MBC90 (Staphylococcus aureus [23]) was 8 µg/mL (≈ 5.52 µM), the MBC (Staphylococcus aureus [23]; Staphylococcus aureus, 24 h) was 4 µg/mL (≈ 2.76 µM) and the MIC (Staphylococcus aureus [23]; Staphylococcus aureus, 24 h) was 4 µg/mL (≈ 2.76 µM). For the same molecule, the MIC50 (Staphylococcus aureus [23]; Staphylococcus aureus, 24 h) was 4 µg/mL (≈ 2.76 µM), the MIC90 (Staphylococcus aureus [23]; Staphylococcus aureus, 24 h) was 8 µg/mL (≈ 5.52 µM) and the MBC (Staphylococcus aureus [24]) was 4 µg/mL (≈ 2.76 µM).
For `CN[C@H](CC(C)C)C(=O)N[C@H]1C(=O)N[C@@H](CC(N)=O)C(=O)N[C@H]2C(=O)N[C@H]3C(=O)N[C@H](C(=O)N[C@H](C(=O)NCCCO/N=C(\C(=O)N[C@@H]4C(=O)N5C(C(=O)[O-])=C(C[n+]6ccccc6)CS[C@H]45)c4nc(N)sc4Cl)c4cc(O)cc(O)c4-c4cc3ccc4O)[C@H](O)c3ccc(c(Cl)c3)Oc3cc2cc(c3O[C@@H]2O[C@H](CO)[C@@H](O)[C@H](O)[C@H]2O[C@H]2C[C@](C)(N)[C@H](O)[C@H](C)O2)Oc2ccc(cc2Cl)[C@H]1O`, the fraction unbound [26] was 0.51, the half-life [27] was 408 min and the Drug uptake (Serum) was 4.65 µg/mL.
